{"source": "ChEMBL document CHEMBL1138492", "about": "“Conformationally constrained analogues of diacylglycerol (DAG). 31. Modulation of the biological properties of diacylgycerol lactones (DAG-lactones) containing rigid-rod acyl groups separated from the core lactone by spacer units of different lengths” (J Med Chem, 2009)", "key": {"[1]": {"molecular_target": "T1, Protein kinase C alpha type (Homo sapiens, UniProt P17252)", "assay": "Displacement of [3H]PDBu form human PKCalpha in presence of phosphatidylserine", "outline": "(§1)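 Recombinant human PKC isozyme, single isozyme per assay, with 100 μg/mL phosphatidylserine; competition of unlabeled ligand against [20-3H]PDBu binding; ID50 from least-squares sigmoidal fit, converted to Ki = ID50/(1 + L/Kd), L being free [3H]PDBu at ID50; mean ± SEM of three independent experiments.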"}, "[2]": {"molecular_target": "T2, Protein kinase C delta type (Homo sapiens, UniProt Q05655)", "assay": "Displacement of [3H]PDBu form human PKCdelta in presence of phosphatidylserine", "outline": "as §1"}, "[3]": {"molecular_target": "T3, Protein kinase C beta type (Homo sapiens, UniProt P05771)", "T3 sequence (P05771 whole entry)": "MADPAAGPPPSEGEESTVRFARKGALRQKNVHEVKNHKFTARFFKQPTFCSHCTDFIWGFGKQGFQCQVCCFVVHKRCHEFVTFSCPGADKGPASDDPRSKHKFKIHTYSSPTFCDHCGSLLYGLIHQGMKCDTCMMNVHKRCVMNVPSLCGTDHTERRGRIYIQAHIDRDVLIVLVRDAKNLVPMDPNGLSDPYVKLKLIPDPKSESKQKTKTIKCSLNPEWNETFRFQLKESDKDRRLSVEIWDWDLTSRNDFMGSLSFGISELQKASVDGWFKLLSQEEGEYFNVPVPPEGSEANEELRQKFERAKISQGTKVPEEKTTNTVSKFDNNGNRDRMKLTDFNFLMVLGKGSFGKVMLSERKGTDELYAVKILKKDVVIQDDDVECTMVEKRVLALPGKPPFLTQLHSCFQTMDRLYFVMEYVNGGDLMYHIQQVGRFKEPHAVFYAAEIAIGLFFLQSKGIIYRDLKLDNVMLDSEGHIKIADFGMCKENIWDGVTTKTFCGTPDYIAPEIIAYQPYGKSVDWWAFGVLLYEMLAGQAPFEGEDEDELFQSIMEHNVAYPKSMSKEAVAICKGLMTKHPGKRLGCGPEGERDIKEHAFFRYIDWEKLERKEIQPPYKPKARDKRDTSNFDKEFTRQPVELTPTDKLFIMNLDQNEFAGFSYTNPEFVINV", "assay": "Displacement of [3H]PDBu form human PKCbeta in presence of plasma membrane lipid mimetic mixture", "outline": "(§2)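 [3H]PDBu competition on individual recombinant human PKC isozymes in 100 μg/mL total lipid mimicking the plasma-membrane inner leaflet (PC/PE/PS/PI/cholesterol 12:35:22:9:21); ID50 fitted to a sigmoidal competition curve, Ki = ID50/(1 + L/Kd); three independent determinations, mean ± SEM.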"}, "[4]": {"molecular_target": "T4, Protein kinase C epsilon type (Homo sapiens, UniProt Q02156)", "T4 sequence (Q02156 whole entry)": "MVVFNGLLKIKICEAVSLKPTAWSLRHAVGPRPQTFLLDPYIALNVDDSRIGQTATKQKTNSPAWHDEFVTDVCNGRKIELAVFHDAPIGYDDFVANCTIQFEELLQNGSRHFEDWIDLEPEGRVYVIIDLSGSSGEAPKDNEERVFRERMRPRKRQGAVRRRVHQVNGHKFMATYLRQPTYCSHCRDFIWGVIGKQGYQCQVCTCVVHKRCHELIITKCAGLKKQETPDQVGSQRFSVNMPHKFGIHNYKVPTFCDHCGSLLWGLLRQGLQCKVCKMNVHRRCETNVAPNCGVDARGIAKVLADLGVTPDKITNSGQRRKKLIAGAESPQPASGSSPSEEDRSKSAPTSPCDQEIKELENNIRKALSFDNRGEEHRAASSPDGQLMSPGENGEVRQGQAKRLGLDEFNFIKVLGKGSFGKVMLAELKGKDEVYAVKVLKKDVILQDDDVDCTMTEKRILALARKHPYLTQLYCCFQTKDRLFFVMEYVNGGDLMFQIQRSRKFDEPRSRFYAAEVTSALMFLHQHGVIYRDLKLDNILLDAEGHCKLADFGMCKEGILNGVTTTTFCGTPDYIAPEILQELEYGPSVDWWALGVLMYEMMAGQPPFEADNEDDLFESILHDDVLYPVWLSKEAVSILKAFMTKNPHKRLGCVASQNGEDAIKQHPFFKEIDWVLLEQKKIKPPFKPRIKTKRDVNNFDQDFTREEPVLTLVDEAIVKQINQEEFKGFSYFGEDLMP", "assay": "Displacement of [3H]PDBu form human PKCepsilon in presence of phosphatidylserine", "outline": "as §1"}, "[5]": {"molecular_target": "T5, Protein kinase C gamma type (Homo sapiens, UniProt P05129)", "assay": "Displacement of [3H]PDBu form human PKCgamma in presence of phosphatidylserine", "outline": "as §1"}, "[6]": {"molecular_target": "T5, Protein kinase C gamma type", "assay": "Displacement of [3H]PDBu form human PKCgamma in presence of plasma membrane lipid mimetic mixture", "outline": "as §2"}, "[7]": {"molecular_target": "T1, Protein kinase C alpha type", "assay": "Displacement of [3H]PDBu form human PKCalpha in presence of plasma membrane lipid mimetic mixture", "outline": "as §2"}, "[8]": {"assay": "Membrane binding affinity to synthetic dimyristoylphosphatidylcholine/polydiacetylene vesicles assessed as increase in fluorescence chromatic response by fluorescence spectroscopy", "type": "physicochemical", "outline": "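DMPC/10,12-tricosadiynoic acid vesicles polymerized at 254 nm for 30 s, used at 0.5 mM total lipid in 50 mM Tris, pH 8; compounds in DMSO mixed with vesicles before buffer addition; fluorescence read at 485/555 nm excitation/emission, expressed as % of fully transformed red vesicles over a dose range.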"}, "[9]": {"molecular_target": "T3, Protein kinase C beta type", "assay": "Displacement of [3H]PDBu form human PKCbeta in presence of phosphatidylserine", "outline": "as §1"}, "[10]": {"molecular_target": "T1, Protein kinase C alpha type", "assay": "Activation of GFP-tagged PKCalpha expressed in CHO cells assessed as isozyme translocation from cytosol to plasma membrane at 10 uM by confocal microscopy", "type": "cell-based", "outline": "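GFP-PKCα transiently transfected (Lipofectamine) into CHO cells grown in F12-K with 10% FBS; cells given 10 μM compound and redistribution followed over time by confocal microscopy (488 nm argon excitation), images every 30 s; kinetics of plasma-membrane translocation scored from four independent experiments.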"}, "[11]": {"molecular_target": "T4, Protein kinase C epsilon type", "assay": "Displacement of [3H]PDBu form human PKCepsilon in presence of plasma membrane lipid mimetic mixture", "outline": "as §2"}, "[12]": {"molecular_target": "T2, Protein kinase C delta type", "assay": "Displacement of [3H]PDBu form human PKCdelta in presence of plasma membrane lipid mimetic mixture", "outline": "as §2"}, "[13]": {"molecular_target": "T2, Protein kinase C delta type", "assay": "Activation of GFP-tagged PKCdelta expressed in CHO cells assessed as isozyme translocation from cytosol to internal membrane at 10 uM by confocal microscopy", "type": "cell-based", "outline": "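CHO cells in F12-K/10% FBS transiently transfected with GFP-PKCδ, exposed to 10 μM compound; confocal imaging at 488 nm every 30 s after addition; relative localization to plasma, nuclear and internal membranes scored semi-quantitatively (+ marks) over three independent experiments.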"}, "LNCaP": {"system": "LNCaP", "assay": "Induction of apoptosis in human LNCAP cells after 48 hrs by flow cytometry relative to PMA", "type": "functional, cell-based", "outline": "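LNCaP cells in RPMI-1640/10% FBS, plated at ~60% confluency, treated with a concentration series for 48 h alongside 1 μM PMA; stained with YO-PRO-1 (1 μM final, 20 min, 4 °C, dark) then 7-AAD (5 μg/mL final, 10 min) and analyzed by flow cytometry; YO-PRO-1-positive cells taken as apoptotic, % of total; three experiments.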"}}, "note": "Calls of active or inactive are those of the source. The calls are words filed in the database; no cut-off is given here."}
{"smiles": "CC(C)=C1CC(CO)(COC(=O)CCCOc2ccc(C#Cc3ccc(C)cc3)cc2)OC1=O", "note": "(stereo unspecified)", "values": [{"measurement": "Ki", "setting": "[1]", "value": 19.5, "unit": "nM"}, {"measurement": "Ki", "setting": "[2]", "value": 11.9, "unit": "nM"}, {"measurement": "Ki", "setting": "[3]", "value": 43.8, "unit": "nM"}, {"measurement": "Ki", "setting": "[4]", "value": 37.9, "unit": "nM"}, {"measurement": "Ki", "setting": "[5]", "value": 12.3, "unit": "nM"}, {"measurement": "Ki", "setting": "[6]", "value": 31.7, "unit": "nM"}, {"measurement": "Ki", "setting": "[7]", "value": 76, "unit": "nM"}, {"measurement": "Activity", "setting": "[8]", "value": "Active"}, {"measurement": "Ki", "setting": "[9]", "value": 15.2, "unit": "nM"}, {"measurement": "Activity", "setting": "[10]", "value": "Active"}, {"measurement": "Ki", "setting": "[11]", "value": 31.9, "unit": "nM"}, {"measurement": "Ki", "setting": "[12]", "value": 11.6, "unit": "nM"}]}
{"smiles": "CC(C)=C1CC(CO)(COC(=O)CCOc2ccc(C#Cc3ccc(C)cc3)cc2)OC1=O", "note": "(stereo unspecified)", "values": [{"measurement": "Ki", "setting": "[1]", "value": 20.8, "unit": "nM"}, {"measurement": "Ki", "setting": "[2]", "value": 35.8, "unit": "nM"}, {"measurement": "Ki", "setting": "[3]", "value": 66, "unit": "nM"}, {"measurement": "Ki", "setting": "[4]", "value": 153, "unit": "nM"}, {"measurement": "Ki", "setting": "[5]", "value": 35, "unit": "nM"}, {"measurement": "Ki", "setting": "[6]", "value": 78, "unit": "nM"}, {"measurement": "Activity", "setting": "[13]", "value": "Active"}, {"measurement": "Ki", "setting": "[7]", "value": 143, "unit": "nM"}, {"measurement": "Activity", "setting": "[8]", "value": "Active"}, {"measurement": "Ki", "setting": "[9]", "value": 57, "unit": "nM"}, {"measurement": "Activity", "setting": "[10]", "value": "Active"}, {"measurement": "Ki", "setting": "[11]", "value": 78.7, "unit": "nM"}, {"measurement": "Ki", "setting": "[12]", "value": 31.3, "unit": "nM"}]}
{"smiles": "CC(C)=C1CC(CO)(COC(=O)COc2ccc(C#Cc3ccc(C)cc3)cc2)OC1=O", "note": "(stereo unspecified)", "values": [{"measurement": "Ki", "setting": "[1]", "value": 38, "unit": "nM"}, {"measurement": "Activity", "setting": "LNCaP", "value": "Active"}, {"measurement": "Ki", "setting": "[2]", "value": 46.4, "unit": "nM"}, {"measurement": "Ki", "setting": "[3]", "value": 100, "unit": "nM"}, {"measurement": "Ki", "setting": "[4]", "value": 268, "unit": "nM"}, {"measurement": "Ki", "setting": "[5]", "value": 50.8, "unit": "nM"}, {"measurement": "Ki", "setting": "[6]", "value": 140, "unit": "nM"}, {"measurement": "Activity", "setting": "[13]", "value": "Active"}, {"measurement": "Ki", "setting": "[7]", "value": 165, "unit": "nM"}, {"measurement": "Activity", "setting": "[8]", "value": "Active"}, {"measurement": "Ki", "setting": "[9]", "value": 76, "unit": "nM"}, {"measurement": "Activity", "setting": "[10]", "value": "Active"}, {"measurement": "Ki", "setting": "[11]", "value": 147, "unit": "nM"}, {"measurement": "Ki", "setting": "[12]", "value": 47.7, "unit": "nM"}]}
{"smiles": "CC(C)=C1CC(CO)(COC(=O)c2ccc(C#Cc3ccc(C)cc3)cc2)OC1=O", "note": "(stereo unspecified)", "values": [{"measurement": "Ki", "setting": "[1]", "value": 6, "unit": "nM"}, {"measurement": "Ki", "setting": "[2]", "value": 5.4, "unit": "nM"}, {"measurement": "Ki", "setting": "[3]", "value": 12.6, "unit": "nM"}, {"measurement": "Ki", "setting": "[4]", "value": 10, "unit": "nM"}, {"measurement": "Ki", "setting": "[5]", "value": 6.2, "unit": "nM"}, {"measurement": "Ki", "setting": "[6]", "value": 15.7, "unit": "nM"}, {"measurement": "Ki", "setting": "[7]", "value": 15.8, "unit": "nM"}, {"measurement": "Activity", "setting": "[8]", "value": "Active"}, {"measurement": "Ki", "setting": "[9]", "value": 4.1, "unit": "nM"}, {"measurement": "Activity", "setting": "[10]", "value": "Active"}, {"measurement": "Ki", "setting": "[11]", "value": 8.3, "unit": "nM"}, {"measurement": "Ki", "setting": "[12]", "value": 2.74, "unit": "nM"}]}
